How the values were obtained:
Rattus norvegicus [1] = experiment: Effect on lower lip retraction in Wistar rat at 2.5 mg/kg; format: functional
Method in brief: (§1)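 Male Wistar rats (290–310 g) dosed ip in 1% Tween 80 (2 ml/kg), caged singly; lower lip retraction scored 15, 30 and 45 min after dosing as 0 (incisors not visible), 0.5 (partly) or 1 (completely visible), totals up to 3 per rat. n = 6 per group; one-way ANOVA followed by Dunnett's test.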

Rattus norvegicus [2] = experiment: Effect on lower lip retraction in Wistar rat at 5 mg/kg; format: functional; method in brief: as §1
Rattus norvegicus [3] = experiment: Effect on lower lip retraction in Wistar rat at 10 mg/kg; format: functional; method in brief: as §1
Rattus norvegicus [4] = experiment: Effect on 8-OH-DPAT-induced lower lip retraction in Wistar rat at 2.5 mg/kg; format: functional
Mus musculus [5] = experiment: Anxiolytic activity in Swiss Albino mouse assessed as number of punished crossings for 60 secs at 2.5 mg/kg administered 30 mins before the test by four-plate test; format: functional
Method in brief: (§2)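 Male Albino Swiss mice (24–28 g), compound suspended in 1% aqueous Tween 80, given ip (10 ml/kg). Mouse placed in box with four metal floor plates, 15 s exploration, then floor electrified (120 V, 0.5 s) at each plate-to-plate crossing, no new shock for 3 s. Punished crossings counted over 60 s. n = 9-10/group; one-way ANOVA then Dunnett's test.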

Mus musculus [6] = experiment: Anxiolytic activity in Swiss Albino mouse assessed as number of punished crossings for 60 secs at 5 mg/kg administered 30 mins before the test by four-plate test; format: functional
Method in brief: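 Male Albino Swiss mice dosed ip (1% aqueous Tween 80, 10 ml/kg) 30 min beforehand. Opaque box floored with four metal plates; 15 s free exploration, then each plate-to-plate crossing triggers a 0.5 s, 120 V floor shock, with no new shock for 3 s if running continues. Punished crossings counted over 60 s; n = 9-10, ANOVA plus Dunnett's test.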

Mus musculus [7] = experiment: Anxiolytic activity in Swiss Albino mouse assessed as number of punished crossings for 60 secs at 10 mg/kg administered 30 mins before the test by four-plate test; format: functional; method in brief: as §2
Mus musculus [8] = experiment: Antidepressant activity in Swiss Albino mouse assessed as immobility time during final 4 mins of 6 mins session at 5 mg/kg administered 30 mins before the test by forced-swimming test; format: functional
Method in brief: (§3)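 Male Albino Swiss mice (24–28 g), compound given ip in 1% aqueous Tween 80 (10 ml/kg), 30 min before test. Mouse placed singly in glass cylinder (25 cm high, 10 cm diameter) holding 6 cm water at 23–25 °C for 6 min; immobility (floating, only small head-keeping movements) timed over last 4 min. n = 9-10 per group; one-way ANOVA then Dunnett's test.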

[9] = molecular target: T1, 5-hydroxytryptamine receptor 1A (Rattus norvegicus, UniProt P19327); experiment: Displacement of [3H]8-OH-DPAT from 5HT1A in rat hippocampal membranes; format: cell membranes, Hippocampus, Membrane
T1 sequence (P19327 whole entry): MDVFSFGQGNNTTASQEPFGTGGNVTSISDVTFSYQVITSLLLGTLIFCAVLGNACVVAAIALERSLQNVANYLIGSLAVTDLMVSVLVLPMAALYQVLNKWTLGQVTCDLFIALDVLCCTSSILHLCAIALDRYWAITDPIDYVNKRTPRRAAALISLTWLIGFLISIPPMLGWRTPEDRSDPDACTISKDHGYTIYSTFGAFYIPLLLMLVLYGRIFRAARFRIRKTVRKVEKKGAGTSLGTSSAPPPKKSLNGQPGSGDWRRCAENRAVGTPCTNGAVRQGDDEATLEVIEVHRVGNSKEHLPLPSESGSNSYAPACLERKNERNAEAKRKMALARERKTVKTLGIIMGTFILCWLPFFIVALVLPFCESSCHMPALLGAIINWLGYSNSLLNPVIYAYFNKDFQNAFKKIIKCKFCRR
Method in brief: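 Rat hippocampal membranes, [3H]-8-OH-DPAT as radioligand, 5-HT defining nonspecific binding. 7–9 drug concentrations run in triplicate, at least three separate experiments. Filtration through GF/B filters with three ice-cold buffer washes, scintillation counting. Ki from non-linear regression of binding isotherms via Cheng-Prusoff equation.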

D(2) dopamine receptor = D(2) dopamine receptor (Rattus norvegicus, UniProt P61169); experiment: Displacement of [3H]spiperone from dopamine D2 receptor in rat striatal membranes; format: cell membranes, Membrane
Sequence of D(2) dopamine receptor (P61169 whole entry): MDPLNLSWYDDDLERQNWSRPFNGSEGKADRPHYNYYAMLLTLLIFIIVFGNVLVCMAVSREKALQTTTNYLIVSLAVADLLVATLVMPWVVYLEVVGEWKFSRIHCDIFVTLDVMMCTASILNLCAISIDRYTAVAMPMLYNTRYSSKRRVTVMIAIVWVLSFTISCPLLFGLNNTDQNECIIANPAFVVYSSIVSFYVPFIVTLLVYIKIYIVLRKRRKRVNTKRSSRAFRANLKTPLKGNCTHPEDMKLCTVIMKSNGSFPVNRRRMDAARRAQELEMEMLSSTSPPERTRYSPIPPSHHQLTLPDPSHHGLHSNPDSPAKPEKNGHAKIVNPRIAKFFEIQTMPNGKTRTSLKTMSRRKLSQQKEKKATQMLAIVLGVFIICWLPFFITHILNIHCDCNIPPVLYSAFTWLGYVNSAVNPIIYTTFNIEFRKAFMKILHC
Method in brief: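 Competition binding on rat striatal membranes using [3H]-spiperone, butaclamol for nonspecific binding; filtration through GF/B filters and scintillation counting. Run at two compound concentrations, each in triplicate, and affinity expressed as estimated Ki.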

[10] = Displacement of [3H]prazosin from adrenergic alpha1 receptor in rat cortical membranes; format: cell membranes, Membrane
Method in brief: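 Rat cortical membranes with [3H]-prazosin; phentolamine defines nonspecific binding. 7–9 drug concentrations in triplicate, at least three separate experiments; stopped by GF/B filtration with three ice-cold buffer washes, bound radioactivity by liquid scintillation counting; Ki from non-linear regression and Cheng-Prusoff equation.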

[11] = molecular target: 5-hydroxytryptamine receptor 7 (Homo sapiens, UniProt P34969); experiment: Displacement of [3H]5-CT from human 5HT7 expressed in HEK293 cells; format: cell-based
Sequence of 5-hydroxytryptamine receptor 7 (P34969 whole entry): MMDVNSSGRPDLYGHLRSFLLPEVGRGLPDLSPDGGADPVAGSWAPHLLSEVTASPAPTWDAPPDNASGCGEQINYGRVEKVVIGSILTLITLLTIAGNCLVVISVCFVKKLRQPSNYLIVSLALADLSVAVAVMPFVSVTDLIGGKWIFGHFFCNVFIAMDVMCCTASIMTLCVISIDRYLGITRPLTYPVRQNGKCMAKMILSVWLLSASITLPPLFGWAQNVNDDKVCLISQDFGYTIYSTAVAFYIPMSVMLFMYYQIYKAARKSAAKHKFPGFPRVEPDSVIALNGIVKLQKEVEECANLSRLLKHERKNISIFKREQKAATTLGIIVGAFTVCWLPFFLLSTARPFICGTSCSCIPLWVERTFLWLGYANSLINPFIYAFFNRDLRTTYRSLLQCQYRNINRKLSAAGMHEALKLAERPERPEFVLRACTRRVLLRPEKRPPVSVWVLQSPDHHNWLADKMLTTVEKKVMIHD
Method in brief: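 HEK293 cells stably transfected with human 5-HT7(b) cDNA; membranes (10 µg protein) incubated 1 h at 37 °C in 50 mM Tris-HCl pH 7.4 with 4 mM MgCl2, 0.1 mM pargyline, 0.1% ascorbic acid, 0.5 nM [3H]-5-CT and 7–9 test concentrations in triplicate; 10 µM 5-HT defines nonspecific binding. GF/B filtration, scintillation counting; Ki via Cheng-Prusoff from ≥3 experiments.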

Mus musculus [12] = experiment: Antidepressant activity in Swiss Albino mouse assessed as immobility time during final 4 mins of 6 mins session at 10 mg/kg administered 30 mins before the test by forced-swimming test; format: functional; method in brief: as §3
Mus musculus [13] = experiment: Effect on locomotor activity in Swiss Albino mouse assessed as number of crossings in 6 mins at 5 mg/kg administered 30 mins before the test; format: functional
Method in brief: (§4)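 Male Albino Swiss mice (24–28 g) given compound ip (suspension in 1% aqueous Tween 80, 10 ml/kg). Animals housed singly in plastic cages in a multichannel photobeam activity monitor. Ambulation crossings counted over first 6 min and over 30-min session. n = 9-10/group; one-way ANOVA then Dunnett's test.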

Mus musculus [14] = experiment: Effect on locomotor activity in Swiss Albino mouse assessed as number of crossings in 30 mins at 5 mg/kg administered 30 mins before the test; format: functional
Method in brief: (§5)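 Male Albino Swiss mice given compound ip (1% Tween 80, 10 ml/kg) 30 min before placement singly in plastic cages in a multichannel photobeam activity monitor; ambulation crossings counted over the first 6 min and over a 30 min session. n = 9-10 per group; ANOVA then Dunnett's test.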

Mus musculus [15] = experiment: Effect on locomotor activity in Swiss Albino mouse assessed as number of crossings in 6 mins at 10 mg/kg administered 30 mins before the test; format: functional; method in brief: as §4
Mus musculus [16] = experiment: Effect on locomotor activity in Swiss Albino mouse assessed as number of crossings in 30 mins at 10 mg/kg administered 30 mins before the test; format: functional; method in brief: as §5
Mus musculus [17] = organism: Mus musculus; details: Swiss Albino, 5 mg/kg
Mus musculus [18] = organism: Mus musculus; details: Swiss Albino, 10 mg/kg
Mus musculus [19] = organism: Mus musculus; details: Swiss Albino, 5 mg/kg; remark: listed apart in the source
Mus musculus [20] = organism: Mus musculus; details: Swiss Albino, 10 mg/kg; remark: listed apart in the source
Mus musculus [21] = organism: Mus musculus; details: Swiss Albino, 10 mg/kg; remark: listed apart in the source
Mus musculus [22] = organism: Mus musculus; details: Swiss Albino, 10 mg/kg; remark: listed apart in the source
Mus musculus [23] = organism: Mus musculus; details: Swiss Albino, 5 mg/kg; remark: listed apart in the source
Mus musculus [24] = organism: Mus musculus; details: Swiss Albino, 10 mg/kg; remark: listed apart in the source
Mus musculus [25] = organism: Mus musculus; details: Swiss Albino, 5 mg/kg; remark: listed apart in the source
Mus musculus [26] = organism: Mus musculus; details: Swiss Albino, 10 mg/kg; remark: listed apart in the source
Rattus norvegicus [27] = experiment: Effect on lower lip retraction in Wistar rat at 20 mg/kg; format: functional; method in brief: as §1
Rattus norvegicus [28] = experiment: Effect on 8-OH-DPAT-induced lower lip retraction in Wistar rat at 10 mg/kg; format: functional
Rattus norvegicus [29] = experiment: Effect on 8-OH-DPAT-induced lower lip retraction in Wistar rat at 20 mg/kg; format: functional
Mus musculus [30] = organism: Mus musculus; details: Swiss Albino, 20 mg/kg
Mus musculus [31] = organism: Mus musculus; details: Swiss Albino, 20 mg/kg; remark: listed apart in the source
Mus musculus [32] = organism: Mus musculus; details: Swiss Albino, 20 mg/kg; remark: listed apart in the source
Mus musculus [33] = organism: Mus musculus; details: Swiss Albino, 10 mg/kg; remark: listed apart in the source
Mus musculus [34] = organism: Mus musculus; details: Swiss Albino, 20 mg/kg; remark: listed apart in the source
Mus musculus [35] = organism: Mus musculus; details: Swiss Albino, 20 mg/kg; remark: listed apart in the source

SMILES	Activity (Rattus norvegicus [3])	Ki [9]	Ki (D(2) dopamine receptor)	Ki [10]	Ki [11]	deltaT (Mus musculus [17])	deltaT (Mus musculus [18])	deltaT (Mus musculus [19])	deltaT (Mus musculus [20])	deltaT (Mus musculus [21])	deltaT (Mus musculus [22])	deltaT (Mus musculus [23])	deltaT (Mus musculus [24])	deltaT (Mus musculus [25])	deltaT (Mus musculus [26])	Activity (Rattus norvegicus [27])	Activity (Rattus norvegicus [28])	Activity (Rattus norvegicus [29])	other results
O=C1CCCC(=O)N1CCCCN1CCN(c2cccc(C(F)(F)F)c2)CC1	2.8	0.003 µM	> 5 µM	0.101 µM	0.021 µM	-0.4 °C	-1 °C	-0.1 °C	-0.9 °C	-1 °C	-0.8 °C	-0.5 °C	-1.3 °C	-0.4 °C	-1.1 °C	–	–	–	Activity (Rattus norvegicus [1]): 1.6; Activity (Rattus norvegicus [2]): 2.6; Activity (Rattus norvegicus [4]): 2.2; Activity (Mus musculus [5]): 4.3; Activity (Mus musculus [6]): 5.8; Activity (Mus musculus [7]): 5.2; Activity (Mus musculus [8]): 183.9 s; Activity (Mus musculus [12]): 196.7 s; Activity (Mus musculus [13]): 217.1; Activity (Mus musculus [14]): 526.2; Activity (Mus musculus [15]): 16.3; Activity (Mus musculus [16]): 179.3
CC1C(=O)N(CCCCN2CCN(c3cccc(C(F)(F)F)c3)CC2)C(=O)C1C (centres undefined)	1.3	0.0022 µM	4.37 µM	0.048 µM	0.107 µM	-0.2 °C	-0.4 °C	0 °C	-0.2 °C	–	–	-0.6 °C	-0.1 °C	-0.4 °C	-0.2 °C	1.3	1.4	0.2	–
O=C1C2CC=CCC2C(=O)N1CCCCN1CCN(c2cccc(C(F)(F)F)c2)CC1 (cis isomer)	1.4	0.034 µM	2.72 µM	0.073 µM	0.031 µM	–	-0.9 °C	–	-0.6 °C	–	–	–	-0.3 °C	–	-0.2 °C	1.8	1.9	0.5	deltaT (Mus musculus [30]): -1.6 °C; deltaT (Mus musculus [31]): -1.5 °C; deltaT (Mus musculus [32]): -1.2 °C; deltaT (Mus musculus [33]): -0.6 °C; deltaT (Mus musculus [34]): -1.5 °C; deltaT (Mus musculus [35]): -1.3 °C
O=C1C2CC=CCC2C(=O)N1C1CCC(N2CCN(c3cccc(C(F)(F)F)c3)CC2)CC1 (centres undefined)	0.7	0.0015 µM	4.68 µM	0.043 µM	0.335 µM	-0.4 °C	-1.1 °C	-0.1 °C	-1 °C	-0.5 °C	-0.3 °C	-0.7 °C	-1.7 °C	-0.4 °C	-1.3 °C	1.3	2.1	1.9	–

From ChEMBL document CHEMBL1139831, “The influence of modifications in imide fragment structure on 5-HT(1A) and 5-HT(7) receptor affinity and in vivo pharmacological properties of some new 1-(m-trifluoromethylphenyl)piperazines” (Bioorg Med Chem, 2007)
